Measurements pooled from the literature.
Compare with care: the assays were run in different laboratories.
Target: Receptor-interacting serine/threonine-protein kinase 1 (RIPK1, Homo sapiens, UniProt Q13546)
Sequence (Q13546 1-671, as in one of the studies): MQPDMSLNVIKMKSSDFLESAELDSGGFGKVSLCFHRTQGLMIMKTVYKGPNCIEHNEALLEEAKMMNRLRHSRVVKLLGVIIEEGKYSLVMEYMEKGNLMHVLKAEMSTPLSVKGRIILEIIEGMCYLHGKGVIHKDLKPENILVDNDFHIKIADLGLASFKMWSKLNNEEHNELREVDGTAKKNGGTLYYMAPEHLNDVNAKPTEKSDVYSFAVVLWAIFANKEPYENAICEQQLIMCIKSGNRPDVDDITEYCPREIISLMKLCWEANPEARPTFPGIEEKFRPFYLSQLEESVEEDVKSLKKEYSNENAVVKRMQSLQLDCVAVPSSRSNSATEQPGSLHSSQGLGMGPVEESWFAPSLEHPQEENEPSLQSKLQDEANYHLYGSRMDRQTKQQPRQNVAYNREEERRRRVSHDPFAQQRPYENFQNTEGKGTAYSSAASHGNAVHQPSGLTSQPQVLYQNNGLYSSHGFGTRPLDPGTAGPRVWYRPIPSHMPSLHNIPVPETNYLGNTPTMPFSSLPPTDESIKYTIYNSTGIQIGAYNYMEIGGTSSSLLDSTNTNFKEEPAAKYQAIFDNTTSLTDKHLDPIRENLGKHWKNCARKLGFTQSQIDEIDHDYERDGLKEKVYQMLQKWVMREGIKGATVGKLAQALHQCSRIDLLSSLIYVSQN

For `COc1ncc2cc3ccccc3nc2c1C#N`, the remaining binding was 100% (cell-free assay; competition with immobilised ligand; 5 µM).
For `O=C(NCC1CCOCC1)c1n[nH]cc1NC(=O)c1c(F)cccc1F`, the remaining binding was 94% (binding; competition with immobilised ligand; 1 µM).
`CCCCN(CCCC)C(=O)CN1C[C@@H](c2cc(OC)c3c(c2)OCO3)[C@H](C(=O)O)[C@H]1CC(C)(C)CCC` gave a remaining binding of 100% (cell-free assay; competition with immobilised ligand; 1 µM).
With `Cc1cnn2ncc(-c3ccnc(N(C)C)n3)c2c1` the remaining binding was 100% (binding; 1 µM).
`O=C(NCCCN1CCOCC1)c1ccc(Nc2ncc(Cl)c(-c3ccc(Cl)s3)n2)cc1` has a remaining binding of 45% (binding; competition with immobilised ligand; 1 µM).
With `c1cnn2ncc(-c3ccnc(N4CCC45COC5)n3)c2c1` the remaining binding was 83% (binding; 1 µM).
With `CCN1CCN(Cc2ccc(C(=O)Nc3ccc(C)c(Oc4ccc5c(c4)CC(=O)N5)c3)cc2C(F)(F)F)CC1` the remaining binding was 86% (binding; competition with immobilised ligand; 1 µM).
For `Cc1cnc(Nc2ccc(C(=O)N3CCC(N4CCCC4)CC3)cc2)nc1-c1cc2ccccc2s1`, the remaining binding was 1% (binding; competition with immobilised ligand; 1 µM).
`CCc1ccccc1C(=O)Nc1n[nH]c2c(C)c(F)c(C3C(C#N)=C(C)N(C)C(C)=C3C#N)cc12` has a remaining binding of 100% (cell-free assay; competition with immobilised ligand; 1 µM).
`COc1cnc(Nc2cccc(S(N)(=O)=O)c2)nc1N1CCN(c2ccccc2)CC1` has a remaining binding of 100% (binding; competition with immobilised ligand; 1 µM).
`C=CC(=O)N1CCC(C(=O)NCC(=O)N2CCN(c3nc(-c4cnc(N)nc4C(F)F)nc(N4CCOCC4)n3)CC2)CC1` has a remaining binding of 100% (binding; competition with immobilised ligand; 1 µM).
The remaining binding of `CC1CCCN1c1nccc(-c2cnn3ncccc23)n1` (stereo not drawn) is reported as 100% (binding; 1 µM).
`O=C(Nc1ccc(Oc2ccc(F)cc2)cc1)N1CCc2ncccc2[C@H]1c1ccc(F)cc1` has a remaining binding of 100% (cell-free assay; competition with immobilised ligand; 1 µM).
With `C[C@@H]1CCN(c2nccc(-c3cnn4ncccc34)n2)C1` the remaining binding was 100% (binding; 1 µM).
With `Cc1c(C(=O)O)cc(-c2ccc(C3CCNCC3)cc2)c2ccc(-c3ccc(C(F)(F)F)cc3)cc12` the remaining binding was 100% (binding; competition with immobilised ligand; 1 µM).
`c1cncc(-c2cccc(Nc3nccc(NC4CCCCC4)n3)c2)c1` gave a remaining binding of 98% (binding; competition with immobilised ligand; 10 µM).
The remaining binding of `O=C(c1ccc(Nc2ncc(Cl)c(-c3ccc(Cl)s3)n2)cc1)N1CCC(N2CCCC2)CC1` is reported as 0.5% (binding; competition with immobilised ligand; 1 µM).
`O=C1CCc2cc(Nc3cc(OC4CCOCC4)c([N+](=O)[O-])cc3Cl)ccc2N1` gave a remaining binding of 100% (cell-free assay; competition with immobilised ligand; 1 µM).
